Measurements reported in ChEMBL document CHEMBL5649170, “Sustained microglial depletion with CSF1R inhibitor impairs parenchymal plaque development in an Alzheimer's disease model” (Nat Commun, 2019).

Key:
Mus musculus [1] = assay: Antialzheimer activity in 5XFAD mouse assessed as number of plaques per FOV in somatosensory cortex at 75 ppm administered as rodent chow starting from 1.5 months and measured after 5 months by immunolabeling based confocal microscopic analysis (reference value: 22 to 91); format: functional; conditions: route po, time 3.5 months, 2555 h
How it was run: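 5xFAD mice ate AIN-76A chow with 75 ppm PLX3397, or control chow, from 1.5 to 5 months of age. Sections of retrosplenial and somatosensory cortex were stained with Thio-S and immunolabeled for IBA1, then imaged by confocal microscopy. n = 4–5 per group; two-tailed independent t-test; mean ± SEM.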

Mus musculus [2] = assay: Antialzheimer activity in 5XFAD mouse assessed as iron reactivity by measuring hemosiderin intensity of prussian blue staining in thalamus at 1200 ppm administered as rodent chow starting from 1.5 months and measured after 4 months by confocal microscopic analysis (reference value: 0.1 to 4.094 a.u.); format: functional; conditions: route po, time 2.5 months, 1825 h
How it was run: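 Wild-type or 5xFAD mice fed PLX5622 (1200 ppm) in AIN-76A chow from 1.5 months of age, examined in 4- and 7-month-old cohorts. Brain sections stained with a Prussian blue kit per kit instructions to detect iron deposits (microbleeds).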

[3] = biological target: Macrophage-stimulating protein receptor (Homo sapiens, UniProt Q04912); assay: Inhibition of MST1R (unknown origin)
[4] = Effect on Gls gene expression in wildtype mouse hippocampus assessed as percent change in Reads Per kilo base per Million mapped reads at 1200 ppm administered as rodent chow starting from 1.5 months and measured after 7 months by RNA-Seq analysis (reference value: 89.231 to 109.618 %); format: functional; conditions: route po, time 5.5 months, 4015 h
[5] = Toxicity in wildtype mouse assessed as total number of arm entries at 1200 ppm administered as rodent chow for 10 to 24 weeks by Y-maze test (reference value: 14 to 35); conditions: in vivo, po, time 10-24 weeks
[6] = Prevention of Kcnq3 gene downregulation in 5XFAD mouse hippocampus assessed as percent change in Reads Per kilo base per Million mapped reads at 1200 ppm administered as rodent chow starting from 1.5 months and measured after 7 months by RNA-Seq analysis (reference value: 55.386 to 68.581 %); format: functional; conditions: route po, time 5.5 months, 4015 h
Mus musculus [7] = assay: Antialzheimer activity in 5XFAD mouse assessed as amyloidbeta38 level in detergent soluble cortex fraction measured per microgram protein at 1200 ppm administered as rodent chow starting from 1.5 months and measured after 7 months by ELISA (reference value: 0 to 0.014 pg); format: functional; conditions: route po, time 5.5 months, 4015 h
How it was run: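 PLX5622 at 1200 ppm in chow given to 5xFAD mice from 1.5 months to 4 or 7 months of age; cortex and thalamus homogenized in TPER (detergent-soluble), pellets re-homogenized in 70% formic acid and spun 100,000 g, 1 h, 4 °C (insoluble); protein by Bradford/Lowry; Aβ species measured by Meso Scale electrochemiluminescence immunoassay, normalized to protein; n = 7–8 per group at 7 months.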

[8] = biological target: Tyrosine-protein kinase Lyn (Homo sapiens, UniProt P07948); assay: Inhibition of LYN_B (unknown origin)
[9] = biological target: Platelet-derived growth factor receptor alpha (Homo sapiens, UniProt P16234); assay: Inhibition of PDGFRA (unknown origin)
Mus musculus [10] = assay: Effect on APP processing pathway in wildtype mouse assessed as C83 protein signal intensity in cortex at 1200 ppm administered as rodent starting from 1.5 months and measured after 7 months (reference value: 2.769 to 56.642 %); format: functional; conditions: route po, time 5.5 months, 4015 h
Mus musculus [11] = assay: Antialzheimer activity in 5XFAD mouse assessed as percent change in claudin-5 intensity of retro spinal cortex at 1200 ppm administered as rodent chow starting from 1.5 months and measured after 4 months by immunolabeling analysis relative to control; format: functional; conditions: route po, time 2.5 months, 1825 h
[12] = biological target: T1, Macrophage colony-stimulating factor 1 receptor (Mus musculus) (UniProt P09581); assay: In vivo inhibition of CSF1R in wildtype mouse assessed as microglial elimination in cortex at 1200 ppm administered as rodent chow for 10 weeks by […] based confocal microscopic analysis relative to control; format: functional; parameters: scale not given: the % may be the effect or the level left; conditions: route po
T1 sequence (whole entry): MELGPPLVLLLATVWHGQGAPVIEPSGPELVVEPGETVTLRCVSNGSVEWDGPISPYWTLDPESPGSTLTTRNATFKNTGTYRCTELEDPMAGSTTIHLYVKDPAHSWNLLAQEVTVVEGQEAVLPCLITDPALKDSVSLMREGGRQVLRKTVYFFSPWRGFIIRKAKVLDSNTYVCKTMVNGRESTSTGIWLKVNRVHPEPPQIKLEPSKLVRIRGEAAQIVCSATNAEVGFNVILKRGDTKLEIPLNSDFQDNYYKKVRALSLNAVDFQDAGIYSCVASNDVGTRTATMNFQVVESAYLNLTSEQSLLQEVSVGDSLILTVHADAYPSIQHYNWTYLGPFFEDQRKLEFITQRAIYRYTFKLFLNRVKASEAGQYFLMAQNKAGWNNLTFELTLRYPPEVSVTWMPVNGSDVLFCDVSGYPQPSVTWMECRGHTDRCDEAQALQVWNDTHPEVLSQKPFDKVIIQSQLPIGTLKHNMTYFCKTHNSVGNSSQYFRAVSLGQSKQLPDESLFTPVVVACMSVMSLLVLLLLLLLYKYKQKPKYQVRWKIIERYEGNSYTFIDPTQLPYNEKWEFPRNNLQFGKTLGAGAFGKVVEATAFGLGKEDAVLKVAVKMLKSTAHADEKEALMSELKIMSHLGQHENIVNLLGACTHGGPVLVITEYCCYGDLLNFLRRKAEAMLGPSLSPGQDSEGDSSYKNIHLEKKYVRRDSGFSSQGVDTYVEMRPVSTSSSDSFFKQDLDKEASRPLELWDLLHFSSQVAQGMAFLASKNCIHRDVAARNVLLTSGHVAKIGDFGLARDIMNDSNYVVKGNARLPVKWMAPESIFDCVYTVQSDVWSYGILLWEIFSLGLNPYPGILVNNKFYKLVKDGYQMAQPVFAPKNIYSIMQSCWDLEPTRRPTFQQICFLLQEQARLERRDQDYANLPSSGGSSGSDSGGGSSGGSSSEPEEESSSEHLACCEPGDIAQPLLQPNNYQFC

[13] = AUC (0 to 24 hrs) in mouse brain at 300 ppm administered as rodent chow for 14 days; format: ADME, tissue-based; conditions: route po, time 14 day
[14] = Effect on Ctsz gene expression in 5XFAD mouse cortex at 1200 ppm administered as rodent chow starting from 1.5 months and measured after 7 months by RNA-Seq analysis (reference value: 27.650 to 42.003 RPKM); format: functional; conditions: route po, time 5.5 months, 4015 h
[15] = biological target: Protein kinase C zeta type (Homo sapiens, UniProt Q05513); assay: Inhibition of PRKCZ (unknown origin)
Mus musculus [16] = assay: Antialzheimer activity in 5XFAD mouse assessed as alteration in plaque morphology by measuring average plaque circularity in thalamus at 1200 ppm administered as rodent chow starting from 1.5 months and measured after 7 months by Thio-S labeling based confocal microscopic analysis (reference value: 0.257 to 0.365); format: functional; conditions: route po, time 5.5 months, 4015 h
[17] = biological target: NT-3 growth factor receptor (Homo sapiens, UniProt Q16288); assay: Inhibition of NTRK3 (unknown origin)
[18] = biological target: Mitogen-activated protein kinase 3 (Homo sapiens, UniProt P27361); assay: Inhibition of MAPK3 (unknown origin)
[19] = biological target: Serine/threonine-protein kinase PLK1 (Homo sapiens, UniProt P53350); assay: Inhibition of PLK1 (unknown origin)
Serine/threonine-protein kinase PLK1, sequence (P53350 whole entry): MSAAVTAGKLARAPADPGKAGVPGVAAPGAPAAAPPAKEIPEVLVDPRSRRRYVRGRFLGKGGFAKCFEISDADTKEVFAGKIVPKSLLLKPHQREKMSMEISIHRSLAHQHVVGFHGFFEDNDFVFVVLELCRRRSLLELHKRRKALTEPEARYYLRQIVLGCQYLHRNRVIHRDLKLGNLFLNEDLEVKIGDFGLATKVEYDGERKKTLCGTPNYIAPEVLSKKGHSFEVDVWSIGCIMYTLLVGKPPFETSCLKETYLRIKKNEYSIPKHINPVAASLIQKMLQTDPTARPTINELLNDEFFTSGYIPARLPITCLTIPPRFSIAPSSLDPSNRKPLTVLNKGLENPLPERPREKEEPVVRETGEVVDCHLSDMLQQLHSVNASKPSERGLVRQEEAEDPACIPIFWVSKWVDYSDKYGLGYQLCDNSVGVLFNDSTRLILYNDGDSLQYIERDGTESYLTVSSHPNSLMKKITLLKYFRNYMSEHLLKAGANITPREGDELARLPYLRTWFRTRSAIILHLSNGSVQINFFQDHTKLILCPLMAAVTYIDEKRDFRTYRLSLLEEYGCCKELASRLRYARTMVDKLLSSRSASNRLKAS

Tyrosine-protein kinase Lyn, sequence (P07948 whole entry): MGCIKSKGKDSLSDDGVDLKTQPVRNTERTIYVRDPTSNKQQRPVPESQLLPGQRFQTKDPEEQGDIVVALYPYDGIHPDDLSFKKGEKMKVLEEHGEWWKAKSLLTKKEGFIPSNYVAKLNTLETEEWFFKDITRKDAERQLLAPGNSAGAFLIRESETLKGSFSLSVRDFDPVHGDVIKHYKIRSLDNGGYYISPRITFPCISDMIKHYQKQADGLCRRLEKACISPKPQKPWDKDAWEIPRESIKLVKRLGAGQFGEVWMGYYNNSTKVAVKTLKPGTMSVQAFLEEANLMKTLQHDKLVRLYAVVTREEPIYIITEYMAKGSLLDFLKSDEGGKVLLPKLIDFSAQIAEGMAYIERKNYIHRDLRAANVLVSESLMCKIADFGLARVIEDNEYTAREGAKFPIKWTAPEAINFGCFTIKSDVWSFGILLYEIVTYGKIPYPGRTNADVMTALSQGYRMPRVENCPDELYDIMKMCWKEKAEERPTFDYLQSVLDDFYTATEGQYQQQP
Mitogen-activated protein kinase 3, sequence (P27361 whole entry): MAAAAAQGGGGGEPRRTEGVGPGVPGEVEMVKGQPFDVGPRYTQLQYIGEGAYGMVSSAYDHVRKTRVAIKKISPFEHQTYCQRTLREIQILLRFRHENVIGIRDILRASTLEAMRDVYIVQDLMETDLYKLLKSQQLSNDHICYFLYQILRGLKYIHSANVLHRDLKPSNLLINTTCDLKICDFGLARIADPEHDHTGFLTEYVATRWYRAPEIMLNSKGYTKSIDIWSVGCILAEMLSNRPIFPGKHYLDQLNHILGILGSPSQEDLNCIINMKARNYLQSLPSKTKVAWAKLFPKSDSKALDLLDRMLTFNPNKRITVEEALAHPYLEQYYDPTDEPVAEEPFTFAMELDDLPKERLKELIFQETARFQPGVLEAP
Platelet-derived growth factor receptor alpha, sequence (P16234 whole entry): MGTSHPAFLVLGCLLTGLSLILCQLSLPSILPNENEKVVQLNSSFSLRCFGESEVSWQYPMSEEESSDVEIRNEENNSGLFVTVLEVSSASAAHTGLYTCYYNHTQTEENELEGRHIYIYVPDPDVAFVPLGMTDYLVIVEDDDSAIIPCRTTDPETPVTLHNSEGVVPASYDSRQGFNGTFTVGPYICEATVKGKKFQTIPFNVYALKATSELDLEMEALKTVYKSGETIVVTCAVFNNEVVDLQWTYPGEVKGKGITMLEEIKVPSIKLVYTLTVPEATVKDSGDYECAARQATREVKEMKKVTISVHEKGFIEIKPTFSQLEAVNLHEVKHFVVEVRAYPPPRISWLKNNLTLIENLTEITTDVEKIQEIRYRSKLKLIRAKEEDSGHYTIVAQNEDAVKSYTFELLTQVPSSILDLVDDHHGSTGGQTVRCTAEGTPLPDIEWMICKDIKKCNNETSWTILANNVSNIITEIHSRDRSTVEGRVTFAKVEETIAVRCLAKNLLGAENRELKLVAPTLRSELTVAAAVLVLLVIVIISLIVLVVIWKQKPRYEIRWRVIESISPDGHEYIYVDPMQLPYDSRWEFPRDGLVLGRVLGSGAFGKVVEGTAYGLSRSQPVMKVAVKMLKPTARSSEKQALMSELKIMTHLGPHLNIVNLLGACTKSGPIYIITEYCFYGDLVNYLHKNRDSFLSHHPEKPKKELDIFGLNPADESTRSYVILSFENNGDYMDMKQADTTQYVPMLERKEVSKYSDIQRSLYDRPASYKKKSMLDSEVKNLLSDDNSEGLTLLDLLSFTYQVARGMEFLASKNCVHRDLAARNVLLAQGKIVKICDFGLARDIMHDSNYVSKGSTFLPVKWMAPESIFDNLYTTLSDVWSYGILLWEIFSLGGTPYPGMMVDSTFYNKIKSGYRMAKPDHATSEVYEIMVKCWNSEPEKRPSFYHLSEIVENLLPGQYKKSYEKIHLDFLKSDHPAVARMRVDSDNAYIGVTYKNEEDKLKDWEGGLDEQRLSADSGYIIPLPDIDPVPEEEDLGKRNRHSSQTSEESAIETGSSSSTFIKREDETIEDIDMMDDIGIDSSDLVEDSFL
NT-3 growth factor receptor, sequence (Q16288 whole entry): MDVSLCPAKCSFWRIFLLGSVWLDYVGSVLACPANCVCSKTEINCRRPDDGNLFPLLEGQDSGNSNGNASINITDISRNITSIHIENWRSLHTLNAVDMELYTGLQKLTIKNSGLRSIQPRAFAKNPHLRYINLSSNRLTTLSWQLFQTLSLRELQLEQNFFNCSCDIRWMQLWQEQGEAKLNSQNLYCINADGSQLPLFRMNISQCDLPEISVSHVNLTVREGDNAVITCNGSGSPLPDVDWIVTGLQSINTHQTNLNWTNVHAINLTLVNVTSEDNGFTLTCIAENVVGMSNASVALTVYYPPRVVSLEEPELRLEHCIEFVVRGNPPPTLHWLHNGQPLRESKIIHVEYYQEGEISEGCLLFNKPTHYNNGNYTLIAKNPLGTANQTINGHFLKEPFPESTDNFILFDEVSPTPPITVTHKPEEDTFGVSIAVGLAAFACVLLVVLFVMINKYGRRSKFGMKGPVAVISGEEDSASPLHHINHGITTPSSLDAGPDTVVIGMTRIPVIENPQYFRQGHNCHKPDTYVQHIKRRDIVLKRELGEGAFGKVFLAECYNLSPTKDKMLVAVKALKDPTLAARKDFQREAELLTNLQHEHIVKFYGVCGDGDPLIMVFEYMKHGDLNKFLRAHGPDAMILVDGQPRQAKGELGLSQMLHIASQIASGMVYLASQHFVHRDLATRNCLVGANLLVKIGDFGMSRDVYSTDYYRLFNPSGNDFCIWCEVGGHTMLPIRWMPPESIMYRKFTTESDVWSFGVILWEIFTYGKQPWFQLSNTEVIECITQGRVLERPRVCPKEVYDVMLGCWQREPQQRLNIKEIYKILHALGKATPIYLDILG
Macrophage-stimulating protein receptor, sequence (Q04912 25-304 limits assumed): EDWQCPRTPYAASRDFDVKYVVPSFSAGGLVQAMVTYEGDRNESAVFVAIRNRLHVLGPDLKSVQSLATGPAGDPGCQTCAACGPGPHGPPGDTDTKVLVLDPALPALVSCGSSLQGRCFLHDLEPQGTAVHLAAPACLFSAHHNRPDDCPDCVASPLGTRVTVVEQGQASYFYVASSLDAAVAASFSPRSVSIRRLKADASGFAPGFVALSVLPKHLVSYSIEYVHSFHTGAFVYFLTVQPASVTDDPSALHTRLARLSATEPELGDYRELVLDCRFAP
Macrophage-stimulating protein receptor, sequence (Q04912 310-1400 limits assumed): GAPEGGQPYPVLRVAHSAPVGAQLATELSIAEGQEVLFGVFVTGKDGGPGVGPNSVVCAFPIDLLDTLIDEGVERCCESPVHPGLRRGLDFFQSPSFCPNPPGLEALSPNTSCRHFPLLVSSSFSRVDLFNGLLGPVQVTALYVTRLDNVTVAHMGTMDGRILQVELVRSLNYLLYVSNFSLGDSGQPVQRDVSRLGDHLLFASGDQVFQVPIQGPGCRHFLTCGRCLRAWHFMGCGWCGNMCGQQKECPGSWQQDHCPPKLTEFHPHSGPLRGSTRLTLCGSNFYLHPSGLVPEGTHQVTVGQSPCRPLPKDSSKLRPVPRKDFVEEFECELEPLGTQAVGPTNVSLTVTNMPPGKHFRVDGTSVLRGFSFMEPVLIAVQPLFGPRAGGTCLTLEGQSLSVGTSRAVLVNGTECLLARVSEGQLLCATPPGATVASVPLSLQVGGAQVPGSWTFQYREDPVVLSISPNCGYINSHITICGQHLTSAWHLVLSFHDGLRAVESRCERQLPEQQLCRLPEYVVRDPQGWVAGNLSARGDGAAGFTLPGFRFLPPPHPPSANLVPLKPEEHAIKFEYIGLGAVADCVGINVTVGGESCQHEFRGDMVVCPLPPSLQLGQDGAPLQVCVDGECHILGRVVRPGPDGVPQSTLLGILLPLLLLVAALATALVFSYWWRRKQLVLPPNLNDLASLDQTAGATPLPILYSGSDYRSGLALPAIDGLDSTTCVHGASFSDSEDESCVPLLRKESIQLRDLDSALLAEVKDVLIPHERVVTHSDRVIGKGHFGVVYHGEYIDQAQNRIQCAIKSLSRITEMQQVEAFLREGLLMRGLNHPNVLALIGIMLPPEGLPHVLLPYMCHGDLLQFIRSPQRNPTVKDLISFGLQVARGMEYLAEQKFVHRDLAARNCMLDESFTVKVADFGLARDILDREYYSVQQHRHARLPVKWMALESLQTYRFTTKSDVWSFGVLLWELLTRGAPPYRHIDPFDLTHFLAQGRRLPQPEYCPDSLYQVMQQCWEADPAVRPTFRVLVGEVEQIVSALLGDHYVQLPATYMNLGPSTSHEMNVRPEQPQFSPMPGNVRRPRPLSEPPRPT

Compound | Activity (Mus musculus [1]) | Flu intensity (Mus musculus [2]) | IC50 [3] | Activity [4] | Activity [5] | Activity [6] | Activity (Mus musculus [7]) | IC50 [8] | IC50 [9] | Activity (Mus musculus [10]) | Activity (Mus musculus [11]) | Activity [12] | AUC at 336 h [13] | Activity [14] | IC50 [15] | Activity (Mus musculus [16]) | IC50 [17] | IC50 [18] | IC50 [19]
FC(F)(F)c1ccc(CNc2ccc(Cc3c[nH]c4ncc(Cl)cc34)cn2)cn1 [PEXIDARTINIB] | 31 |  |  |  |  |  |  |  |  |  |  |  |  |  |  |  |  |  | 
COc1ncc(F)cc1CNc1ccc(Cc2c[nH]c3ncc(C)cc23)c(F)n1 [PLX-5622] |  | 0.249 a.u. | > 1000 nM | 68.459% | 14 | 68.859% | 0 pg | > 1000 nM | > 1000 nM | 9.38% | 33.704% | > 99% | 23100 ng·h/mL | 13.681 RPKM | > 1000 nM | 0.175 | > 1000 nM | > 1000 nM | > 1000 nM
